Assays:
MCF-7 = assay: Proliferation of breast cancer cells, MCF-7; type: cell-based; details: Homo sapiens, MCF7, 120 h, read-out: IC50, proliferation
Method in brief: (§1)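 Cells grown in phenol red-free DMEM with 5% FBS at 37 °C, 5% CO2. MCF-7/TamR cells were derived by prolonged 4-hydroxytamoxifen exposure. Cells seeded at 50000/well, then treated 5 days with test compound at six doses from 10−10 to 10−5 M, with DMSO vehicle. Viable cells counted by Coulter counter. Survival expressed as a percentage of vehicle, and IC50 taken from dose–response curves.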

MCF-7/TamR = assay: Proliferation of breast cancer cells, MCF-7/TamR; type: cell-based; details: Homo sapiens, MCF7, 120 h, read-out: IC50, proliferation
Method in brief: as §1

T47D-kb-Luc cells = assay: T47D-kb-Luc ERE luciferase reporter gene assay; type: cell-based, human; details: at 1 nM, in the presence of 0.01 nM estradiol (E2)
Method in brief: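 Stably transfected T47D-kb-Luc reporter cells were stimulated with estradiol at 10−11 M plus test compound at 0.1, 1 or 10 nM. ERE-driven activity was read as relative luciferase units and normalized to the estradiol-only control. Run in quadruplicate in at least three separate experiments, reported as mean ± SD (%).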

ERα [1] = molecular target: T1, ERα (Homo sapiens, UniProt P03372); assay: Western blot of ERα downregulation in T47D cells; type: cell-based; details: dose range 0.03–1 μM
T1 sequence (P03372 1-595): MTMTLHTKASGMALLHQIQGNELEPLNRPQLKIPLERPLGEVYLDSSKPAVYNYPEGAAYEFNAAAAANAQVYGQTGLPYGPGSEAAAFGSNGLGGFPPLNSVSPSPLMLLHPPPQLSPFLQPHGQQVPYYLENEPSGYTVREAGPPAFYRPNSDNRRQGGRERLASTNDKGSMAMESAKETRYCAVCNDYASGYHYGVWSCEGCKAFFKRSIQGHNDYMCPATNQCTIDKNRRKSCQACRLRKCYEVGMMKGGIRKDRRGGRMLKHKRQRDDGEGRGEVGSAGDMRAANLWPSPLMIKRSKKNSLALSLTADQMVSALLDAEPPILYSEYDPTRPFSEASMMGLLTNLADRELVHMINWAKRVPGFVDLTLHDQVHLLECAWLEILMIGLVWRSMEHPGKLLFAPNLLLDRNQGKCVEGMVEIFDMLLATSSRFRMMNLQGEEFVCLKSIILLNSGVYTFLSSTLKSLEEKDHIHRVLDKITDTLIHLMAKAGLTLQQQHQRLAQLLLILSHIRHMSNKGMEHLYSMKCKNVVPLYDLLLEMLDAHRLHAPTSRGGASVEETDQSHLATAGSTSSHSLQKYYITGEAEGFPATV

ERα [2] = molecular target: T1, ERα; assay: Western blot of ERα downregulation in T47D/PKCα cells; type: cell-based; details: dose range 0.03–1 μM
[3] = Stability in culture media in vitro; type: in vitro ADME; details: dissolved in ethanol then diluted in culture media for an extended period of time
[4] = patients, cited from earlier work

IC50 (MCF-7) | IC50 (MCF-7/TamR) | Compound | inhibition of E2-induced luciferase (ERE activity) (T47D-kb-Luc cells) | ER downregulation level (ERα [1]) | ER downregulation level (ERα [2]) | metabolic stability in vitro [3] | peak blood concentration ([4]; 500 mg im, FINDER1 and FINDER2 clinical trials ref 3, 5) | time to reach steady-state serum concentration ([4]; im monthly dose of 250 mg ref 4)
0.0033 µM | 22 µM | CC/C(=C(\c1ccc(O)cc1)c1ccc(OCCN(C)C)cc1)c1ccccc1 [Compound 4-OHT, 4-hydroxytamoxifen] |  |  |  |  |  | 
 |  | C[C@]12CC[C@@H]3c4ccc(B(O)O)cc4C[C@@H](CCCCCCCCC[S+]([O-])CCCC(F)(F)C(F)(F)F)[C@H]3[C@@H]1CC[C@@H]2O (stereo partly drawn) [Compound 5, ((7R,8R,9S,13S,14S,17S)-17-Hydroxy-13-methyl-7-(9-((4,4,5,5,5-pentafluoropentyl)sulfinyl)nonyl)-7,8,9,11,12,13,14,15,16,17-deca-hydro-6H-cyclopenta[a]phenanthren-3-yl)boronic Acid] | completely blocking the estrogen response element (ERE) activity | greater than 50% | greater than 50% | metabolic stability was later confirmed in vitro |  | 
 |  | C[C@]12CC[C@@H]3c4ccc(O)cc4C[C@@H](CCCCCCCCC[S+]([O-])CCCC(F)(F)C(F)(F)F)[C@H]3[C@@H]1CC[C@@H]2O (stereo partly shown) [fulvestrant] |  | greater than 50% | greater than 50% |  | < 25 ng/mL | over 3 months
